The values that follow come from ChEMBL document CHEMBL1132233, “6-Anilinouracil-based inhibitors of Bacillus subtilis DNA polymerase III: antipolymerase and antimicrobial structure-activity relationships based on substitution at uracil N3” (J Med Chem, 1999).

Structures are written as SMILES. In brackets after ≈: the same amount, converted by molar mass.

In one assay the test system is Bacillus subtilis. Put plainly: Minimum inhibitory concentration against Bacillus subtilis. In kind it is functional. In outline:
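Test organism was penicillin-sensitive B. subtilis strain BD54. A log-phase culture was diluted to 10^4 cells/mL in Luria broth. Inhibitors in DMSO were added at 0–100 µM, with final DMSO at 1%. Cultures were incubated 24 h at 37 °C and growth was scored by eye. MIC is the lowest concentration with no apparent growth, averaged over three independent experiments.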

Assay [1] can be described thus: Compound was tested for inhibitory activity against DNA pol III of Bacillus subtilis. The method, boiled down:
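Homogeneous recombinant B. subtilis DNA pol III was assayed on activated calf thymus DNA. Apparent Ki was determined with a truncated assay lacking the competitor dGTP. Values are the average of three independent experiments.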

Assay [2] deals with DNA polymerase III (Bacillus subtilis). Nature of the assay: Compound was tested for inhibitory activity against DNA polymerase III of Bacillus subtilis.

`CCc1cc(Nc2cc(=O)n(CCCOC)c(=O)[nH]2)ccc1C` gave an MIC against Bacillus subtilis of 1.5 µM (≈ 0.476 µg/mL). Besides, the affinity in assay [1] corresponds to a Ki of 1 µM.
The corresponding values for `CCc1cc(Nc2cc(=O)n(CCCO)c(=O)[nH]2)ccc1C` are 3 µM (≈ 0.91 µg/mL) and 0.73 µM.
The corresponding values for `CCc1cc(Nc2cc(O)nc(O)n2)ccc1C` are 30 µM (≈ 7.36 µg/mL) and 1 µM.
`C=CCn1c(=O)cc(Nc2ccc(C)c(CC)c2)[nH]c1=O` gave an MIC in the assay on Bacillus subtilis of 1.5 µM (≈ 0.428 µg/mL). This compound registered a Ki in assay [1] of 0.21 µM.
Compound `CCc1cc(Nc2cc(=O)n(CC)c(=O)[nH]2)ccc1C` yielded an MIC with Bacillus subtilis of 1.5 µM (≈ 0.41 µg/mL). In addition, in assay [2], the affinity corresponds to a Ki of 0.12 µM.
The corresponding values for `CCCn1c(=O)cc(Nc2ccc3c(c2)CCC3)[nH]c1=O` are 11 µM (≈ 3.14 µg/mL) and 0.31 µM.
In the assay on Bacillus subtilis, `CCc1cc(Nc2cc(=O)n(CCO)c(=O)[nH]2)ccc1C` displayed an MIC of 3 µM (≈ 0.868 µg/mL). Moreover, the Ki in assay [1] was found to be 0.59 µM.
`CCc1cc(Nc2cc(=O)n(CCOC)c(=O)[nH]2)ccc1C` displayed an MIC against Bacillus subtilis of 3 µM (≈ 0.91 µg/mL). This compound had an inhibition constant (Ki) in assay [1] of 0.58 µM.
With `C=CCn1c(=O)cc(Nc2ccc3c(c2)CCC3)[nH]c1=O`, the MIC against Bacillus subtilis turned out to be 3 µM (≈ 0.85 µg/mL). The same compound displayed a Ki in assay [1] of 0.38 µM.
`CCCCn1c(=O)cc(Nc2ccc3c(c2)CCC3)[nH]c1=O` yielded an MIC against Bacillus subtilis of 3 µM (≈ 0.898 µg/mL). The compound also registered a Ki in assay [2] of 0.09 µM.
`CCCCCCn1c(=O)cc(Nc2ccc3c(c2)CCC3)[nH]c1=O` gave an MIC with Bacillus subtilis greater than 100 µM. In addition, in assay [1], the affinity, expressed as Ki, was 0.24 µM.
With `CCn1c(=O)cc(Nc2ccc3c(c2)CCC3)[nH]c1=O`, the MIC in the assay on Bacillus subtilis amounted to 3 µM (≈ 0.814 µg/mL). The Ki in assay [1] was 0.31 µM.
The corresponding values for `Cn1c(=O)cc(Nc2ccc3c(c2)CCC3)[nH]c1=O` are 5 µM (≈ 1.29 µg/mL) and 1.34 µM.
As for `Oc1cc(Nc2ccc3c(c2)CCC3)nc(O)n1`, the MIC in the assay with Bacillus subtilis was 30 µM (≈ 7.3 µg/mL). In assay [1], this compound came in with a Ki of 1.2 µM.

One may read the MIC as the lowest concentration found to suppress growth. Low values mean greater potency, high ones weaker potency. The Ki is a measure of affinity in units of concentration, obtained from inhibition or displacement.
